In ChEMBL document CHEMBL2010670, “Discovery of a clinical stage multi-kinase inhibitor sodium (E)-2-{2-methoxy-5-[(2',4',6'-trimethoxystyrylsulfonyl)methyl]phenylamino}acetate (ON 01910.Na): synthesis, structure-activity relationship, and biological activity” (J Med Chem, 2011):

How the values were obtained:
MOLT-4 = assay: Cytotoxicity against human MOLT4 cells after 96 hrs by trypan blue exclusion assay; assay type: functional, cell-based; details: MOLT-4, 96 h
Method in brief: (§1)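 Cells grown in DMEM or RPMI with 10% FBS and penicillin-streptomycin, seeded at 1.0 × 10⁵ cells/mL/well in 6-well dishes. Compound added at a range of concentrations 24 h after seeding. Viable cells counted by trypan blue exclusion from duplicate wells after 96 h of exposure; dose-response end point.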

HFL1 = assay: Induction of apoptosis in human HFL1 cells assessed as PARP1 cleavage at 0.25 to 5 uM after 48 hrs by Western blot analysis; assay type: cell-based; details: hfl1, 48 h
Method in brief: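 DU145 or HFL-1 cells plated at 3.0 × 10⁶ per […], treated 24 h later with DMSO or compound for 48 h. Frozen pellets lysed in 1% NP40/PBS with protease inhibitors. Equal protein run on 10% SDS-PAGE, transferred to nitrocellulose, probed with anti-PARP antibody, ECL detection.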

SK-BR-3 = assay: Cytotoxicity against human SKBR3 cells after 96 hrs by trypan blue exclusion assay; assay type: functional, cell-based; details: SK-BR-3, 96 h
Method in brief: (§2)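 Cells grown in DMEM or RPMI with 10% FBS and 1 unit/mL penicillin-streptomycin, seeded at 1.0 × 10⁵ cells/mL/well in 6-well dishes; compound added 24 h later at various concentrations. After 96 h of treatment, viable cells counted by trypan blue exclusion in duplicate wells; dose-response end point.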

[1] = Cytotoxicity against human MES-SA cells assessed as cell viability after 96 hrs by trypan blue exclusion; assay type: functional, cell-based; method in brief: as §1
Mus musculus = assay: Toxicity against NCR-nu/nu, Taconic mouse xenografted with human BT20 cells assessed as decrease in body weight at 200 mg/kg, ip administered every other day for 22 days; assay type: organism-based, BT-20; parameters: dose 200 mg/kg, route intraperitoneal; scale not given: the % may be the effect or the level left; details: in vivo, 528 h
Method in brief: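 Female athymic nude mice bearing subcutaneous BT20 hind-leg xenografts (0.5–1.0 × 10⁷ cells) grouped about 14 days later at ~70 mm³ (N=9). Dosed 200 mg/kg in PBS or PBS alone, Q2D × 20; methods state tail-vein IV, legend states IP. Body weight recorded at each tumor measurement, three times weekly; observed for toxicity signs; mean ± SEM.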

[2] = Cytotoxicity against human WM239A cells after 96 hrs by trypan blue exclusion assay; assay type: functional, cell-based; method in brief: as §2
[3] = Cytotoxicity against human HCC1428 cells after 96 hrs by trypan blue exclusion assay; assay type: functional, cell-based; details: HCC1428, 96 h; method in brief: as §1
HCT-15 = assay: Cytotoxicity against human HCT15 cells after 96 hrs by trypan blue exclusion assay; assay type: functional, cell-based; details: HCT-15, 96 h; method in brief: as §1
K562 = assay: Cytotoxicity against human K562 cells after 96 hrs by trypan blue exclusion assay; assay type: functional, cell-based; details: k562; method in brief: as §1
[4] = Cytotoxicity against human NAMALWA cells after 96 hrs by trypan blue exclusion assay; assay type: functional, cell-based; details: NAMALVA; method in brief: as §1
Bel-7402 = assay: Cytotoxicity against human Bel7402 cells after 96 hrs by trypan blue exclusion assay; assay type: functional, cell-based; details: Bel-7402, 96 h; method in brief: as §1
SW480 = assay: Cytotoxicity against human SW480 cells after 96 hrs by trypan blue exclusion assay; assay type: functional, cell-based; details: SW480, 96 h; method in brief: as §2
NCI-H157 = assay: Cytotoxicity against human NCI-H157 cells after 96 hrs by trypan blue exclusion assay; assay type: functional, cell-based; details: NCI-H157, 96 h; method in brief: as §1
MCF7 = assay: Cytotoxicity against human MCF7 cells after 96 hrs by trypan blue exclusion assay; assay type: functional, cell-based; details: MCF7, 96 h; method in brief: as §1
U-266 = assay: Cytotoxicity against human U266 cells after 96 hrs by trypan blue exclusion assay; assay type: functional, cell-based; details: U-266, 96 h; method in brief: as §2
CCRF-CEM = assay: Cytotoxicity against human CEM cells assessed as cell viability after 96 hrs by trypan blue exclusion; assay type: functional, cell-based; method in brief: as §1
[5] = Cytotoxicity against multidrug-resistant human 2008/17/4 cells assessed as cell viability after 96 hrs by trypan blue exclusion; assay type: functional, cell-based; method in brief: as §2
PANC-1 = assay: Cytotoxicity against human PANC1 cells after 96 hrs by trypan blue exclusion assay; assay type: functional, cell-based; details: PANC-1, 96 h; method in brief: as §1
[6] = Cytotoxicity against human WM278 cells after 96 hrs by trypan blue exclusion assay; assay type: functional, cell-based; details: WM278, 96 h; method in brief: as §2
DU-145 = assay: Cytotoxicity against human DU145 cells after 96 hrs by trypan blue exclusion assay; assay type: functional, cell-based; details: du-145; method in brief: as §1
BXPC-3 = assay: Cytotoxicity against human BxPC3 cells after 96 hrs by trypan blue exclusion assay; assay type: functional, cell-based; details: BXPC-3, 96 h; method in brief: as §1
MDA-MB-231 = assay: Cytotoxicity against human MDA-MB-231 cells after 96 hrs by trypan blue exclusion assay; assay type: functional, cell-based; details: MDA-MB-231, 96 h; method in brief: as §1
[7] = Cytotoxicity against human COLO320 cells after 96 hrs by trypan blue exclusion assay; assay type: functional, cell-based; details: COLO 320, 96 h; method in brief: as §1
MIA PaCa-2 = assay: Cytotoxicity against human MIAPaCa2 cells after 96 hrs by trypan blue exclusion assay; assay type: functional, cell-based; details: MIA PaCa-2, 96 h; method in brief: as §1
[8] = Cytotoxicity against human Z138C cells after 96 hrs by trypan blue exclusion assay; assay type: functional, cell-based; method in brief: as §2
OVCAR-3 = assay: Cytotoxicity against human OVCAR3 cells after 96 hrs by trypan blue exclusion assay; assay type: functional, cell-based; details: OVCAR-3, 96 h; method in brief: as §1
CEM/C2 = assay: Resistance ratio of IC50 for human CEM cells to IC50 for multidrug-resistant human CEM/C2 cells; assay type: functional
Method in brief: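 Cells were grown in DMEM or RPMI with 10% FBS and plated at 1.0 × 10⁵ cells/mL/well in 6-well dishes. Compound was added 24 h later at various concentrations for 96 h. Viable cells were counted from duplicate wells by trypan blue exclusion, and the IC50 of each line gave the ratio.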

## COc1cc(OC)c(/C=C/S(=O)(=O)Cc2ccc(OC)c(NCC(=O)[O-])c2)c(OC)c1.[Na+] [RIGOSERTIB SODIUM]
MOLT-4
  IC50: 40 nM
HFL1
  Activity: Non-toxic
SK-BR-3
  IC50: 75 nM
[1]
  IC50: 100 nM
Mus musculus
  Activity: < 10%
[2]
  IC50: 75 nM
[3]
  IC50: 60 nM
HCT-15
  IC50: 90 nM
K562
  IC50: 15 nM
[4]
  IC50: 75 nM
Bel-7402
  IC50: 100 nM
SW480
  IC50: 60 nM
NCI-H157
  IC50: 80 nM
MCF7
  IC50: 75 nM
U-266
  IC50: 25 nM
CCRF-CEM
  IC50: 100 nM
[5]
  IC50: 100 nM
PANC-1
  IC50: 40 nM
[6]
  IC50: 150 nM
DU-145
  IC50: 100 nM
BXPC-3
  IC50: 75 nM
MDA-MB-231
  IC50: 25 nM
[7]
  IC50: 60 nM
MIA PaCa-2
  IC50: 50 nM
[8]
  IC50: 75 nM
OVCAR-3
  IC50: 75 nM
CEM/C2
  Ratio IC50: 2
